Screening results: PubChem BioAssay, several laboratories
Shown are actives, neighbours in structure and some others; about 4.3% of the full set was active somewhere.
STAT1 activator: activators of IFN-gamma induced STAT1 signaling. activation (% of control), % at 5.5 µM. NIH 3T3 STAT1-luciferase reporter, luminescence; 100% = IFN-gamma alone, no compound. 2.6% of 200,000 active;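 active = activation above the screen-wide mean activation plus 3 SD, cut at about 130% in these data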;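 note: raw ratio to IFN-gamma control signal so 100% means no change and 0% no light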
APP 5'UTR act: activates APP 5'UTR luciferase reporter. SH-SY5Y APP 5'UTR luciferase reporter, luminescence; zero percent = DMSO vehicle wells. activation, % at 2 µM. 1% of 190,000 active;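 active = activation above a set limit, based on mean plus 3 SD of controls, cut at about 140% in these data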
NF-kB neuron act: raises NF-kB expression in human neuronal cells; NF-kB reporter expression; stronger effect = higher value; fold change at 12.5 µM; 1.6% of 190,000 active; AID 1239; in the data active = fold change above about 3.3
FLuc inhib CS: Photinus pyralis luciferase inhibition counter-screen | P08659 | ATPLite firefly luciferase biochemical luminescence, 10 min | inhibition, % at 10 µM | 1.5% of 200,000 active;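 active = inhibition above about 50% when tested at 10 µM, limit read from the data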
Target sequence (P08659 whole entry, looked up): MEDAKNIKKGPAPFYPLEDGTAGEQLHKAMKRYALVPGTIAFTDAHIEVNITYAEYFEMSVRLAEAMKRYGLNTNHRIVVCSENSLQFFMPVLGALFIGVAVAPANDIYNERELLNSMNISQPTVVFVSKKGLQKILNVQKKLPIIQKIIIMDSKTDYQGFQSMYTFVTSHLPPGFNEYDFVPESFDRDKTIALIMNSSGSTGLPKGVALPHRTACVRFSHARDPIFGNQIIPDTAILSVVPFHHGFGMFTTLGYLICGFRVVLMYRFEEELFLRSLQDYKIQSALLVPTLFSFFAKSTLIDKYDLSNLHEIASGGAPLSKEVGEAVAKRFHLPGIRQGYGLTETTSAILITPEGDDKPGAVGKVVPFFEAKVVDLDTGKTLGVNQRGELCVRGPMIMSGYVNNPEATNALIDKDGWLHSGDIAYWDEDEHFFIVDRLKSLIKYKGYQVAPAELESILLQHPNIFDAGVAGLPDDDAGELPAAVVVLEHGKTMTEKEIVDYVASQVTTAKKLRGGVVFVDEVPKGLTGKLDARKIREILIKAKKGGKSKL
FLuc stim CS: affects firefly luciferase, flagging false hits in luciferase stimulation screens; activation factor at 10 µM; ATPlite luciferase biochemical, luminescence, 10 min; 0 = ATP-free wells, 1 = DMSO control; P08659; 200,000 tested, under 10 active; AID 1027;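 active = luciferase activation factor, scaled between plate controls, of at least 2 with compound at 10 µM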
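System: cell-free luciferase reagent; medium: PBS as buffer for the ATP substrate; doses: test compounds dosed from 2 mM stocks in 100% DMSO; incubation: 10 min, room temperature; measured by: luminescence from luciferase reaction; read-out: luciferase activation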
SDO1 yeast rescue: sdo1-depleted yeast growth rescue | S. cerevisiae sdo1-depleted JHY4D growth rescue, OD600 30 h; stronger effect = higher value; pdr5 snq2 efflux-pump mutant strain | z-score at 10 µM | 0.21% of 140,000 active;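 active = z-score above 3 at both the 24 hr and the 30 hr optical density reads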;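 note: z-score against mean and SD of all compound wells on the same plate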
* = called active by the depositor; · = no result given.

SMILES | STAT1 activator | APP 5'UTR act | NF-kB neuron act | FLuc inhib CS | FLuc stim CS | SDO1 yeast rescue
COc1cccc(-c2nc(=S)c3c(o2)CCCC3)c1 | 144* | 170* | 2.6 | 47 | 0.5 | ·
Cc1ccc(C(=O)Nc2cc3ccccc3oc2=O)cc1 | 12 | -66 | 1.1 | 87* | 0.1 | ·
CCOc1ccc(-c2n[nH]c(C(=O)NN)c2C)cc1 | 129* | 14 | 0.96 | -4 | 1 | -0.47
COc1ccc(-n2ncc3c(N4CCCCC4)ncnc32)cc1 | 33 | 39 | 0.27 | 94* | 0.1 | 1.4
COc1ccc(OCC(=O)Nc2sc3c(c2C(=O)NCC2CCCO2)CCC3)cc1 (stereo unspecified) | 101 | 7 | 1.1 | 1 | 1 | -0.67
O=C(NCCn1ccc2ccccc21)c1ccc2c(c1)OCO2 | 139* | 150* | 5.7* | 10 | 0.9 | -0.7
Oc1ccccc1N=Cc1sc2ccccc2c1Cl | 90 | 7 | 2.6 | 7 | 0.9 | 0.16
COc1ccc(OCC(=O)N/N=C(\C)c2ccc(OC)cc2)cc1 | 98 | 8 | 0.95 | 12 | 0.9 | ·
Cc1ccc(C)c(S(=O)(=O)N2CCN(c3ncccn3)CC2)c1 | 82 | -9 | 4.8* | -1 | 1 | ·
CCn1c(-c2ccc(F)cc2)cnc1SCC(=O)N1CCc2ccccc21 | 126 | 8 | 1.1 | 5 | 1 | -0.99
COc1ccc2nc(NC(=O)C3CCCO3)sc2c1 (stereo unspecified) | 150* | 138* | 3.5* | 33 | 0.7 | ·
Cc1nc(=O)c(-c2ccccc2)c(C)n1CCCCCC(=O)O | 93 | -6 | 1.1 | -6 | 1.1 | 2.8
COC(=O)c1ccc(OCC(O)CN2C(=O)c3ccccc3S2(=O)=O)cc1 (stereo unspecified) | 95 | 2 | 1.1 | 1 | 1 | ·
CCOCCCNC(C(=O)Nc1ccc(OC)c(Cl)c1)c1ccccc1 (stereo unspecified) | 100 | 169* | 1 | -4 | 1 | ·
Cc1cccc(NCC(=O)NNC(=S)Nc2ccccc2)c1 | 98 | 16 | 1.2 | -6 | 1.1 | ·
O=C(Nc1cccc(NC(=O)c2cccs2)c1)c1cccnc1 | 100 | 13 | 0.57 | 4 | 1 | ·
Cc1cc(C(=O)COC(=O)c2cccn2C)c(C)n1Cc1ccco1 | 65 | 166* | 1 | 80* | 0.2 | ·
Fc1cccc(/C=N/N=C/c2cccc(F)c2)c1 | 147* | 38 | 1.1 | 5 | 1 | ·
Cc1cccc(NC(=O)COc2ccc(/C=C\c3[nH]c(=O)[nH]c(=O)c3[N+](=O)[O-])cc2)c1 | 109 | 18 | 1 | -3 | 1 | ·
O=C(COc1ccc(Cl)cc1Cl)Nc1ccc(Cl)cn1 | 142* | 181* | 4.5* | 86* | 0.1 | -0.26
Cc1cccc(C(=O)NC2=NCCS2)c1 | 112 | 139* | 3.3* | 54* | 0.5 | ·
O=c1c2c(-c3ccccc3)csc2nc2n1CCC2 | 100 | -9 | 1.1 | -4 | 1 | 1.4
CCOC(=O)NC(=O)COC(=O)CCCSc1nc2ccccc2s1 | 94 | 3 | 0.93 | 0 | 1 | ·
COc1ccc(-c2nnc(SCC(=O)NC(=O)NCc3ccco3)o2)cc1 | 96 | 0 | 1.1 | 1 | 1 | 0.65
NS(=O)(=O)c1cccc(NC(=O)COC(=O)C2CCCCC2)c1 | 99 | 3 | 1.1 | -2 | 1 | ·
SMILES | STAT1 activator | APP 5'UTR act | NF-kB neuron act | FLuc inhib CS | FLuc stim CS | SDO1 yeast rescue
Cc1cc(C)cc(NC(=O)Cn2nnc3ccccc3c2=O)c1 | 104 | -8 | 1.1 | -6 | 1.1 | ·
Cc1ccc(NC(=O)c2ccc(OC(=O)c3cc4ccccc4o3)cc2)cc1 | 134* | 38 | 1.9 | -2 | 1 | 0.17
CCN(CC)C(=O)Cn1cnc([N+](=O)[O-])n1 | 100 | -5 | 1.2 | -10 | 1.1 | 0.43
Cc1nn(-c2ccccc2)c(C)c1/C=N/NC(=O)c1cccs1 | 140* | 50 | 1.3 | 44 | 0.6 | 1.3
O=[N+]([O-])c1ccc2nc(-c3ccccc3)[nH]c2c1 | 141* | 109 | 1.3 | 27 | 0.7 | -0.37
Cc1cccc(NC(=O)c2n[nH]c([N+](=O)[O-])c2Br)c1C | 123 | 132 | 4.1* | 37 | 0.6 | ·
C/C(=N\OC(=O)c1ccccc1F)c1nccs1 | 94 | -18 | 1.1 | 85* | 0.2 | -0.34
